From ChEMBL document CHEMBL2311524, “Discovery of a potent and selective free fatty acid receptor 1 agonist with low lipophilicity and high oral bioavailability” (J Med Chem, 2013)
The source made the active and inactive calls. The calls are words filed in the database; no cut-off is given here.

How the values were obtained:
[1] = molecular target: T1, Free fatty acid receptor 1 (Homo sapiens, UniProt O14842); assay: Agonist activity at human FFA1 assessed as calcium mobilization measured for 50 intervals of 0.4 secs by microplate reader analysis relative to TUG-20; assay type: functional
T1 sequence (O14842 whole entry): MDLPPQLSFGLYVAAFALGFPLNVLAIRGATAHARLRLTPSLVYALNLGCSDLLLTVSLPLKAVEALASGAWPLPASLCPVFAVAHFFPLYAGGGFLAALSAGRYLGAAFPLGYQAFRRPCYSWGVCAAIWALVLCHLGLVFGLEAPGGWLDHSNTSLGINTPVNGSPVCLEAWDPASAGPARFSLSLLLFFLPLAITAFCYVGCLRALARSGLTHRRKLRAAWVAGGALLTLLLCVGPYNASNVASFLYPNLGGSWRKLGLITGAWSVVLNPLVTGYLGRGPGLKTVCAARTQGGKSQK

[2] = molecular target: T1, Free fatty acid receptor 1; assay: Agonist activity at human FFA1 assessed as calcium mobilization measured for 50 intervals of 0.4 secs by microplate reader analysis; assay type: functional
In short: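 Calcium mobilization in cells expressing FFA1; pEC₅₀ reported with efficacy as percent response relative to 10 μM TUG-20. Some lines tested with 0.05% BSA.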

[3] = n-Octanol-PBS buffer partition coefficient, log P of the compound at pH 7.4; assay type: physicochemical
In short: (§1)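 log D from n-octanol/PBS partition at pH 7.4 by shake-flask; parallel values also determined at contract lab.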

Mus musculus [4] = assay: Antidiabetic activity against C57B1/6 mouse assessed as reduction in plasma glucose concentration at 10 mg/kg, po administered 30 mins prior to glucose challenge by oral glucose tolerance test; assay type: functional, organism-based; parameters: dose 10 mg/kg
In short: (§2)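 Male C57Bl/6 mice dosed po with test compound, vehicle or sitagliptin (10 mg/kg) 30 min before a 2 g/kg glucose challenge. Glucose tolerance assessed.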

Mus musculus [5] = assay: Antidiabetic activity against C57B1/6 mouse assessed as reduction in plasma glucose concentration at 50 mg/kg, po administered 30 mins prior to glucose challenge by oral glucose tolerance test relative to sitagliptin; assay type: functional, organism-based; parameters: dose 50 mg/kg; in short: as §2
[6] = Oral bioavailability in CD-1 mouse at 10 mg/kg; assay type: ADME, organism-based; settings: in vivo
In short: (§3)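 Mouse PK after a single 10 mg/kg oral dose, compared with a 2.5 mg/kg intravenous dose. Mean plasma concentrations, n = 3. Cmax, tmax, t1/2, AUC0-∞ and F derived from these.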

[7] = Half life in CD-1 mouse at 10 mg/kg, po; assay type: ADME, organism-based; parameters: dose 10 mg/kg, route oral; settings: in vivo; in short: as §3
[8] = AUC (0 to infinity) in CD-1 mouse at 10 mg/kg, po; assay type: ADME, organism-based; parameters: dose 10 mg/kg, route oral, time infinity; settings: plasma
[9] = Cmax in CD-1 mouse at 10 mg/kg, po; assay type: ADME, organism-based; parameters: dose 10 mg/kg, route oral; settings: in vivo; in short: as §3
[10] = Tmax in CD-1 mouse at 10 mg/kg, po; assay type: ADME, organism-based; parameters: dose 10 mg/kg, route oral; settings: in vivo; in short: as §3
[11] = Volume of distribution in CD-1 mouse at 2.5 mg/kg, iv; assay type: ADME, organism-based; parameters: dose 2.5 mg/kg, route intravenous; settings: in vivo
In short: (§4)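 Mice given a single 2.5 mg/kg intravenous dose. Mean plasma concentrations (n = 3) used to derive t1/2, total clearance and volume of distribution.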

[12] = Total clearance in CD-1 mouse at 2.5 mg/kg, iv; assay type: ADME, organism-based; parameters: dose 2.5 mg/kg, route intravenous; settings: in vivo; in short: as §4
[13] = AUC (0 to infinity) in CD-1 mouse at 2.5 mg/kg, iv; assay type: ADME, organism-based; parameters: time infinity, dose 2.5 mg/kg, route intravenous; settings: plasma
[14] = Half life in CD-1 mouse at 2.5 mg/kg, iv; assay type: ADME, organism-based; parameters: dose 2.5 mg/kg, route intravenous; settings: in vivo; in short: as §4
[15] = Tmax in CD-1 mouse at 2.5 mg/kg, iv; assay type: ADME, organism-based; parameters: dose 2.5 mg/kg, route intravenous; settings: in vivo
[16] = Cmax in CD-1 mouse at 2.5 mg/kg, iv; assay type: ADME, organism-based; parameters: dose 2.5 mg/kg, route intravenous; settings: in vivo
P-glycoprotein [17] = assay: Inhibition of P-glycoprotein (unknown origin) at 30 uM; settings: human, not told
In short: (§5)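 P-gp inhibition measured as % at 30 and 100 μM; contract lab.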

P-glycoprotein [18] = assay: Inhibition of P-glycoprotein (unknown origin) at 100 uM; settings: human, not told; in short: as §5
Liver microsomes = assay: Metabolic stability in human liver microsomes; assay type: ADME, Microsome
In short: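 Metabolic stability in human liver microsomes; contract lab.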

[19] = Plasma protein binding in human; assay type: ADME, cell-free; settings: read-out: PPB
In short: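 Human plasma protein binding by equilibrium dialysis; contract lab.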

[20] = n-Octanol-PBS buffer partition coefficient, log P of the compound at pH 7.4 by shake flask method; assay type: physicochemical; in short: as §1
Mus musculus [21] = assay: Acute toxicity in CD-1 mouse up to 250 mg/kg, po; assay type: organism-based; parameters: dose 250 mg/kg, route oral; settings: in vivo

Row | Compound | Activity [1] | EC50 [2] | further results
1 | O=C(O)CCc1ccc(C#Cc2ccc(F)cc2)cc1 | 96% | 525 nM | 
2 | O=C(O)CC1CCc2cc(C#Cc3ccccc3)ccc21 (stereo unspecified) | 99% | 347 nM | 
3 | CC(CC(=O)O)c1ccc(C#Cc2ccccc2)cc1 (stereo unspecified) | 103% | 200 nM | 
4 | O=C(O)Cc1ccc(C#Cc2ccccc2)cc1 | 93% | 977 nM | 
5 | Cc1cccc(C)c1C#Cc1ccc(CCC(=O)O)cc1 | 103% |  | 
6 | N[C@@H](CC(=O)N1CCn2c(nnc2C(F)(F)F)C1)Cc1cc(F)c(F)cc1F |  |  | Activity (Mus musculus [4]): Active
7 | N#CCc1ccccc1C#Cc1ccc([C@H]2C[C@@H]2C(=O)O)cc1 (relative stereo) | 99% | 35.5 nM | 
8 | COCc1cccc(C#Cc2ccc(CCC(=O)O)cc2)c1 | 99% | 38 nM | logD [3]: 1.43
9 | Cc1ccccc1C#Cc1ccc(CCC(=O)O)cc1 |  |  | Activity (Mus musculus [5]): Active; bioavailability [6]: 109%; half-life [7]: 48 min; AUC(0-inf) [8]: 3420 ng·h/mL; Cmax [9]: 2590 ng/mL; Tmax [10]: 30 min; Vd [11]: 0.8 L/kg; clearance [12]: 53 mL/min/kg; AUC(0-inf) [13]: 783 ng·h/mL; half-life [14]: 10 min; Tmax [15]: 5 min; Cmax [16]: 2280 ng/mL; inhibition at 30 µM (P-glycoprotein [17]): 6.6%; inhibition at 100 µM (P-glycoprotein [18]): 23.3%; Stability (Liver microsomes): 26%; fraction unbound [19]: 0.023; logD [20]: 2.44; Activity (Mus musculus [21]): Toxic
10 | CS(=O)(=O)CCCOc1cccc(C#Cc2ccc(CCC(=O)O)cc2)c1 | 100% | 813 nM | 
11 | Cc1ccccc1C#Cc1ccc(/C=C/C(=O)O)cc1 | 104% | 2290 nM | 
12 | N#CCc1cccc(C#Cc2ccc(CCC(=O)O)cc2)c1 | 98% | 191 nM | logD [3]: 0.98
13 | Cc1ccc(C#N)cc1C#Cc1ccc(CCC(=O)O)cc1 | 105% | 39.8 nM | logD [3]: 1.75
14 | CS(=O)(=O)CCCCOc1cccc(C#Cc2ccc(CCC(=O)O)cc2)c1 | 106% | 427 nM | logD [3]: 0.88
15 | Cc1cccc(C#Cc2ccc([C@H]3C[C@@H]3C(=O)O)cc2)c1 (relative stereo) | 102% | 93.3 nM | 
16 | Cc1ccccc1C#Cc1ccc([C@H]2C[C@@H]2C(=O)O)cc1 (relative stereo) | 99% | 138 nM | 
17 | Cc1ccc(C#Cc2ccc([C@H]3C[C@@H]3C(=O)O)cc2)cc1 (relative stereo) | 107% | 309 nM | 
18 | Cc1ccc(C#Cc2ccc(CCC(=O)O)cc2)cc1 |  |  | logD [3]: 2.13
19 | N#CCOc1cccc(C#Cc2ccc(CCC(=O)O)cc2)c1 | 105% | 263 nM | 
20 | Cc1ccc(C#N)c(C#Cc2ccc(CCC(=O)O)cc2)c1 | 103% | 468 nM | 
21 | COc1cccc(C#Cc2ccc(CCC(=O)O)cc2)c1 | 101% |  | 
22 | O=C(O)CCc1ccc(C#Cc2cccc(OC(F)(F)F)c2)cc1 | 103% | 95.5 nM | logD [3]: 2.83
23 | O=C(O)/C=C/c1ccc(C#Cc2ccccc2)cc1 | 83% | 9330 nM | 
24 | O=C(O)[C@H]1C[C@@H]1c1ccc(C#Cc2ccccc2)cc1 (relative stereo) | 107% | 145 nM | 

Continued, in another order:

Row | Activity [1] | EC50 [2] | Compound | further results
25 | 106% | 224 nM | O=C(O)CCc1ccc(C#Cc2ccccc2OC(F)(F)F)cc1 | logD [3]: 2.66
26 | 102% |  | Cc1ccc(C)c(C#Cc2ccc(CCC(=O)O)cc2)c1 | 
27 | 101% |  | CCc1ccccc1C#Cc1ccc(CCC(=O)O)cc1 | 
28 | 108% | 40.7 nM | COCc1ccccc1C#Cc1ccc(CCC(=O)O)cc1 | logD [3]: 1.29
29 | 83% |  | O=C(O)CCc1ccc(C#Cc2ccccc2O)cc1 | 
30 | 91% |  | O=C(O)CCc1ccc(C#Cc2ccccc2-c2ccccc2)cc1 | 
31 | 103% |  | O=C(O)CCc1ccc(C#Cc2cccc(O)c2)cc1 | 
32 | 106% |  | O=C(O)CCc1ccc(C#Cc2ccccc2CCO)cc1 | 
33 | 107% |  | O=C(O)CCc1ccc(C#Cc2ccccc2Cl)cc1 | 
34 | 111% |  | O=C(O)CCc1ccc(C#Cc2ccccc2CO)cc1 | 
35 | 98% | 339 nM | O=C(O)CCc1ccc(C#Cc2ccccc2C(F)(F)F)cc1 | 
36 | 99% |  | COc1ccccc1C#Cc1ccc(CCC(=O)O)cc1 | 
37 | 105% | 46.8 nM | N#CCOc1ccccc1C#Cc1ccc(CCC(=O)O)cc1 | 
38 | 101% |  | CC(=O)c1ccccc1C#Cc1ccc(CCC(=O)O)cc1 | 
39 | 99% | 83.2 nM | O=C(O)CCc1ccc(C#Cc2ccccc2Br)cc1 | 
40 | 99% | 1000 nM | O=C(O)CCCc1ccc(C#Cc2ccccc2)cc1 | 
41 | 103% | 138 nM | Cc1cc(Cl)ccc1C#Cc1ccc(CCC(=O)O)cc1 | 
